Compounds with a hit are over-represented: about 2.3% of the library has one in this group of screens.
TRPC4 potent: allosteric potentiators of mouse TRPC4 channel; 0.42% of 310,000 active; B-score at 10 µM; Q9QUQ5; HEK293 TRPC4beta/mu-opioid, DAMGO EC20, Fluo-4 Ca2+ flux; active compounds read high; AID 2227;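 active means B-score of calcium response area above 5 SD of library B-scores, with initial fluorescence ratio within 5 SD of library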;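 further: B-score of integrated fluorescence ratio over time as area under calcium response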
TRPC4 block: TRPC4 (mouse) channel inhibition | B-score at 10 µM | AID 2247 | Q9QUQ5 | 0.39% of 300,000 active | HEK293 TRPC4beta/mu-opioid, DAMGO-evoked Fluo4 calcium flux; active compounds read low;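 active means B-score over 3 SD under the library average, no early fluorescence shift, positive overall ratio signal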
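test system = HEK293 cells with stable TRPC4beta plus mu-opioid receptor expression | detection = Fluo4 Ca2+ flux fluorescence | read-out = integrated fluorescence ratio relative to baseline, converted to per-well B score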
TRPC6 inh: blocks the mouse TRPC6 cation channel; Q61143; B-score at 10 µM; HEK293-TRPC6, membrane potential dye, ACh-evoked depolarization; active compounds read low; 1.1% of 310,000 active; AID 2553;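 active means B-score under library mean minus 3 SD, initial fluorescence not abnormally high, positive integrated signal ratio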;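 further: B-score derived from integrated fluorescence ratio over the kinetic read; more negative B-score means stronger inhibition of depolarization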
Target sequence (Q61143 whole entry, looked up): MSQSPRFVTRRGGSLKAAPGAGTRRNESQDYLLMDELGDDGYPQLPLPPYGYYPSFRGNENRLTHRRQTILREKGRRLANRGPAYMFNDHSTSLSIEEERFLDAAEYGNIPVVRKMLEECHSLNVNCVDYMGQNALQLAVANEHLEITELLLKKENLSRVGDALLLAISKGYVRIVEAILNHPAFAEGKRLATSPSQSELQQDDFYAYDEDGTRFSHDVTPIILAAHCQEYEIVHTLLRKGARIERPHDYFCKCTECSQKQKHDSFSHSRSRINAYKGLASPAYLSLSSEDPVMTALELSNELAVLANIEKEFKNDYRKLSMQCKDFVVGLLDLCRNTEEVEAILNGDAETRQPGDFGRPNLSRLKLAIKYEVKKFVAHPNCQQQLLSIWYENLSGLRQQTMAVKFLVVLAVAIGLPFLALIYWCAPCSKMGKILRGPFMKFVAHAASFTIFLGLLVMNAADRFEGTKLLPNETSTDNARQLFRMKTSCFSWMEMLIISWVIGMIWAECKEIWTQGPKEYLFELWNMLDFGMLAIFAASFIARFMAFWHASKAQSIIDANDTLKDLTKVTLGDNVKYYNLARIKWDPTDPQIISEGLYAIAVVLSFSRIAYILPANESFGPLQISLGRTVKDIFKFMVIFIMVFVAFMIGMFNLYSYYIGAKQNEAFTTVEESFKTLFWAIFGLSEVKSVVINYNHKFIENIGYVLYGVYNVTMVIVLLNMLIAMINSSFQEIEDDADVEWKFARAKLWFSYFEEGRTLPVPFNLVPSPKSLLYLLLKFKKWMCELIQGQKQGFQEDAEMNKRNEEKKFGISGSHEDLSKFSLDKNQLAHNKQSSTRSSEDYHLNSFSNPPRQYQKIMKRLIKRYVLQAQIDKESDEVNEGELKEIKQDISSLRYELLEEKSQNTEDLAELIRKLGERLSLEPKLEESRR
TRPC6 activator: activates the mouse TRPC6 cation channel | Q61143 | AID 2550 | HEK293-TRPC6 membrane potential dye fluorescence; active compounds read high | B-score at 10 µM | 0.13% of 310,000 active;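 active means B-score of the integrated fluorescence ratio above library mean plus 3 SD, and starting fluorescence ratio within library mean plus 5 SD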;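 further: higher score means more depolarization so channel activation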
TRPC4 act: opens the mouse TRPC4 cation channel. 0.49% of 310,000 active. HEK293 TRPC4beta/mu-opioid, Fluo4 calcium fluorescence; active compounds read high. B-score at 10 µM;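 active means B-score above 5 SD of library B-scores, and initial fluorescence ratio not above library mean plus 5 SD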;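 further: positive B-score marks a calcium rise read as TRPC4 activation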
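system = HEK293 cells stably co-expressing mouse TRPC4beta and mu-opioid receptor | schedule = Fluo4 dye loading 45 min at room temperature, 110 s recording | measure = B-scored integrated calcium fluorescence ratio | signal = Fluo4 calcium-sensitive dye fluorescence, kinetic, 1 Hz baseline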
TRPC4 sel inh 2: second check of whether TRPC6 inhibitors also affect mouse TRPC4; HEK293 TRPC4/MOR, membrane potential dye fluorescence; channel activated by saturating DAMGO dose; inhibition, % at 10 µM; shares compounds with TRPC6 inh; 42% of 920 active;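 active means compounds whose fluorescence signal differed from control wells by over 3 SD, either direction, in both duplicate plates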
TRPC4 spec: mouse TRPC4 off-target activity of TRPC6 inhibitors; shares compounds with TRPC6 inh; HEK293 TRPC4/mu-opioid, membrane potential fluorescence; activity change, negative = inhibition, % at 10 µM; 61% of 920 active; AID 2777;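 active means rise or fall in signal beyond 3 SD of buffer-only wells in both replicate plates, either sign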;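 further: integrated kinetic ratio of fluorescence range over baseline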
HEK293 MPD ctr 2-1: parental HEK293 nonspecific activity of TRPC6 inhibitors, second screen. shares compounds with TRPC6 inh. parental HEK293 membrane potential dye fluorescence; maximal acetylcholine challenge after compound addition. signal change vs control, % at 10 µM. 31% of 920 active;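 active means membrane potential signal moving either way by over 3 SD of the maximum-effect control, in both duplicate plates, meaning non-specific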
HEK293 MPD ctr-1: checks TRPC6 inhibitor effects in parental HEK293 cells | shares compounds with TRPC6 inh | parental HEK293 membrane potential dye fluorescence | membrane potential signal change, % at 10 µM | 60% of 920 active | AID 2780;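 active means membrane potential signal shifting up or down by more than 3 SD of buffer-only wells, on both duplicate plates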
HEK293 MPD ctr-2: counter-screen for TRPC6 modulators: effect in parental HEK293 cells. shares compounds with TRPC6 inh. membrane potential dye fluorescence. membrane potential signal change, % at 10 µM. 51% of 2,400 active. AID 488924;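 active means membrane potential signal moves up or down beyond 5 SD from buffer-only wells, on both duplicate plates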
HEK293 MPD ctr 2-2: parental HEK293 nonspecific activity of TRPC6 modulators, second screen; 14% of 2,400 active; membrane potential dye fluorescence; after compound, maximal acetylcholine stimulation; shares compounds with TRPC6 inh; inhibition, % at 10 µM;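 active means membrane potential signal drops by more than 5 SD from the mean control signal, in both duplicate plates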;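 further: plate controls were acetylcholine ECmax control wells for no effect and buffer only wells for full effect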
TRPC4 ctr mod: selectivity of TRPC6 modulators against mouse TRPC4; shares compounds with TRPC6 inh; HEK293 TRPC4/mu-opioid, membrane potential fluorescence; percent change from control (negative = decrease, positive = increase), % at 10 µM; 69% of 2,400 active;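 active means membrane potential signal moved up or down beyond 5 SD of buffer control wells, in both duplicate plates, actives on both sides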;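 further: plate controls were assay buffer wells for no effect and DAMGO maximal-effect wells for full effect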
TRPC4/MOR inh 2: mouse TRPC4 off-target activity of TRPC6 modulators, second screen | inhibition, % at 10 µM | shares compounds with TRPC6 inh | 55% of 2,400 active | HEK293 TRPC4/mu-opioid, membrane potential dye fluorescence; stimulated with maximal-effect DAMGO;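 active means drop in membrane potential signal beyond 5 SD of the control wells in both duplicate plates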;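 further: TRPC4 counter screen for TRPC6 hits run under conditions tuned for TRPC6 not TRPC4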
TRPC6 block conf: mouse TRPC6 inhibitor confirmation; shares compounds with TRPC6 inh; HEK293-TRPC6, membrane potential dye, ACh-evoked depolarization; inhibition, % at 10 µM; 43% of 3,300 active; AID 488960;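 active means fluorescence ratio falls more than 5 SD below the full-stimulation control mean, in both duplicate runs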;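 further: integrated fluorescence ratio of peak minus minimum over baseline after agonist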
TRPC6 act conf: confirmation of mouse TRPC6 activators; shares compounds with TRPC6 inh; HEK293-TRPC6 membrane potential dye fluorescence, FDSS; activation, % at 10 µM; 11% of 2,800 active;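 active means ratio signal rise beyond 5 SD above unstimulated control wells' mean, seen in both duplicate runs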;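 further: plate controls were buffer EC0 wells for no effect and acetylcholine ECmax response for full effect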
An asterisk follows results filed as active.

Results for Cc1ccc2nc3c(cc(C(=O)NCC4CCCO4)c(=N)n3C3CCCC3)c(=O)n2c1 (centres undefined) ?
TRPC4 potent: inactive; TRPC4 block: inactive; TRPC6 inh: inactive; TRPC6 activator: inactive; TRPC4 act: inactive

How did O=S(=O)(NCc1ccccn1)c1ccc2ccccc2c1 do in these assays?
TRPC4 potent: inactive; TRPC4 block: inactive; TRPC6 inh: inactive; TRPC6 activator: inactive; TRPC4 act: inactive

How did O=c1c2ccccc2n(CC(O)CN2CCCCC2)c2ccccc12 (centres undefined) do in these assays?
TRPC4 potent: inactive; TRPC4 block: inactive; TRPC6 inh: -5.2*; TRPC6 activator: inactive; TRPC4 act: inactive; HEK293 MPD ctr-2: -104%*; HEK293 MPD ctr 2-2: inactive; TRPC4 ctr mod: -16%*; TRPC4/MOR inh 2: 49%*; TRPC6 block conf: inactive; TRPC6 act conf: inactive

Results for O=c1ccc(-c2nc3ccccc3n2Cc2ccccc2Cl)c[nH]1 ?
TRPC4 potent: inactive; TRPC4 block: inactive; TRPC6 inh: inactive; TRPC6 activator: inactive; TRPC4 act: inactive

How did CCC(O)CNc1nc(SC)nc2sc3c(c12)CCN(C)C3 (centres undefined) do in these assays?
TRPC4 potent: inactive; TRPC4 block: inactive; TRPC6 inh: -7.2*; TRPC6 activator: inactive; TRPC4 act: inactive; HEK293 MPD ctr-2: -167%*; HEK293 MPD ctr 2-2: inactive; TRPC4 ctr mod: -39%*; TRPC4/MOR inh 2: 36%*; TRPC6 block conf: inactive; TRPC6 act conf: inactive

What do the screens show for `CCCC(CCC)C(=O)OC1C[C@H]2CC[C@@H](C1)[N+]2(C)C` (some centres undefined)?
TRPC4 potent: inactive; TRPC4 block: inactive; TRPC6 inh: -8.7*; TRPC6 activator: inactive; TRPC4 act: inactive; TRPC4 sel inh 2: inactive; TRPC4 spec: inactive; HEK293 MPD ctr 2-1: -30%*; HEK293 MPD ctr-1: inactive; TRPC6 block conf: 94%*; TRPC6 act conf: inactive

What do the screens show for `COc1cccc(NC(=O)[C@H](NC(=O)[C@@H]2Cc3ccccc3CN2)c2ccccc2)c1`?
TRPC4 potent: inactive; TRPC4 block: inactive; TRPC6 inh: inactive; TRPC6 activator: inactive; TRPC4 act: inactive

How did O=C(CNC(=O)c1cccs1)N/N=C/c1cccc(Cl)c1 do in these assays?
TRPC4 potent: inactive; TRPC4 block: inactive; TRPC6 inh: inactive; TRPC6 activator: inactive; TRPC4 act: inactive

Results for CC(NC(=O)CN1CCN(S(=O)(=O)c2ccc(Br)cc2)CC1)c1ccccc1 (centres undefined) ?
TRPC4 potent: inactive; TRPC4 block: inactive; TRPC6 inh: inactive; TRPC6 activator: inactive; TRPC4 act: inactive

Results for CCOC(=O)N1CCN(C(=O)CN2C(=O)COc3ccc(C(C)(C)C)cc32)CC1 ?
TRPC4 potent: inactive; TRPC4 block: inactive; TRPC6 inh: -6.3*; TRPC6 activator: inactive; TRPC4 act: inactive; HEK293 MPD ctr-2: 94%*; HEK293 MPD ctr 2-2: inactive; TRPC4 ctr mod: 18%*; TRPC4/MOR inh 2: inactive; TRPC6 block conf: 54%*

Results for CN(N)c1nc(C(F)(F)F)nc2ccccc12 ?
TRPC4 potent: inactive; TRPC4 block: inactive; TRPC6 inh: inactive; TRPC6 activator: inactive; TRPC4 act: inactive

What do the screens show for `COc1cccc(C(=O)CN(C(=O)c2ccc(Cl)cc2Cl)N2C(=O)c3ccccc3C2=O)c1`?
TRPC4 potent: inactive; TRPC4 block: inactive; TRPC6 inh: inactive; TRPC6 activator: inactive; TRPC4 act: inactive

Results for COc1cc(OC)cc(C(=O)NCC(=O)OCC(=O)C(C)(C)C)c1 ?
TRPC4 potent: inactive; TRPC4 block: inactive; TRPC6 inh: inactive; TRPC6 activator: inactive; TRPC4 act: inactive

How did CCC(C)NC(=O)c1ccc(C2SCC(=O)N2Cc2ccccc2)cc1 (centres undefined) do in these assays?
TRPC4 potent: inactive; TRPC4 block: inactive; TRPC6 inh: -7.6*; TRPC6 activator: inactive; TRPC4 act: inactive; TRPC4 sel inh 2: inactive; TRPC4 spec: inactive; HEK293 MPD ctr 2-1: inactive; HEK293 MPD ctr-1: inactive; TRPC6 block conf: inactive; TRPC6 act conf: inactive

How did COc1ccc(CNC2CCCc3ccccc32)c(OC)c1 (centres undefined) do in these assays?
TRPC4 potent: inactive; TRPC4 block: inactive; TRPC6 inh: -6*; TRPC6 activator: inactive; TRPC4 act: inactive; HEK293 MPD ctr-2: 218%*; HEK293 MPD ctr 2-2: inactive; TRPC4 ctr mod: 53%*; TRPC4/MOR inh 2: 63%*; TRPC6 block conf: 64%*

What do the screens show for `Cc1nc(NCCCn2ccnc2)c2ccccc2n1`?
TRPC4 potent: inactive; TRPC4 block: inactive; TRPC6 inh: -7.7*; TRPC6 activator: inactive; TRPC4 act: inactive; HEK293 MPD ctr-2: -237%*; HEK293 MPD ctr 2-2: 61%*; TRPC4 ctr mod: -38%*; TRPC4/MOR inh 2: 38%*; TRPC6 block conf: 52%*; TRPC6 act conf: inactive

Assay outcomes: PubChem BioAssay, Johns Hopkins Ion Channel Center
